Shown are actives, neighbours in structure and some others; about 3.7% of the full set was active somewhere.
FGF22 binding: binders of recombinant human FGF22 by thermal shift; Q9HCT0; SYPRO orange fluorescence; percent of sucrose octasulfate shift, DMSO zero; activity (Tm shift, normalised), % at 9.99 µM; 1.5% of 340,000 active;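 active means mean Tm shift, scaled 0 neutral to 100 positive control, at about 1.3% or above, every replicate too, limit read from the data; inconclusive means no clear call, values can overlap the other calls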
ERAP1 HTS inh: ERAP1 (human) enzyme inhibition. recombinant ERAP1, Leu-AMC fluorescence, 60 min. inhibition, % at 10.7 µM. 0.15% of 340,000 active. Q9NZ08;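 active means mean replicate inhibition of at least 30%, or all replicates individually reaching that 30% level; inactive means mean below 30% and not every replicate reaching it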;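 further: 0% = neutral control wells and 100% = L-leucinethiol positive control wells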
CFTR F508del cor: correctors of CFTR F508del function in bronchial epithelial cells | CFBE cells, YFP halide quenching; stimulated with forskolin plus potentiator P3; % fluorescence drop versus neutral controls | activity (quench increase), % at 7.58 µM | 0.36% of 350,000 active | AID 720511;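 active means mean added fluorescence quench of at least 8% versus neutral control, with both replicates also reaching 8%; inconclusive means only one of the mean or replicate conditions met; inactive means mean below 8% and not both replicates reaching 8%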;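 further: cells transiently co-express mutant CFTR-F508del with the halide-sensitive YFP; corrector assay measuring rescue of mutant channel to the surface after 24 h compound exposure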
E-selectin induc: E-selectin induction on HUVECs; P16581; HUVEC E-selectin immunofluorescence imaging; normalized: neutral wells 0, TNF-alpha wells 100; activation, % at 7.58 µM; 0.37% of 260,000 active; AID 686992;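 active means mean E-selectin-positive cell signal at least 10% of the positive control, reached in at least 60% of replicates, without over 20% cell loss; inconclusive means no rule given, readout overlaps actives, possibly toxicity-flagged; inactive means the rest, including those meeting only one limit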
Target sequence (P16581 whole entry, looked up): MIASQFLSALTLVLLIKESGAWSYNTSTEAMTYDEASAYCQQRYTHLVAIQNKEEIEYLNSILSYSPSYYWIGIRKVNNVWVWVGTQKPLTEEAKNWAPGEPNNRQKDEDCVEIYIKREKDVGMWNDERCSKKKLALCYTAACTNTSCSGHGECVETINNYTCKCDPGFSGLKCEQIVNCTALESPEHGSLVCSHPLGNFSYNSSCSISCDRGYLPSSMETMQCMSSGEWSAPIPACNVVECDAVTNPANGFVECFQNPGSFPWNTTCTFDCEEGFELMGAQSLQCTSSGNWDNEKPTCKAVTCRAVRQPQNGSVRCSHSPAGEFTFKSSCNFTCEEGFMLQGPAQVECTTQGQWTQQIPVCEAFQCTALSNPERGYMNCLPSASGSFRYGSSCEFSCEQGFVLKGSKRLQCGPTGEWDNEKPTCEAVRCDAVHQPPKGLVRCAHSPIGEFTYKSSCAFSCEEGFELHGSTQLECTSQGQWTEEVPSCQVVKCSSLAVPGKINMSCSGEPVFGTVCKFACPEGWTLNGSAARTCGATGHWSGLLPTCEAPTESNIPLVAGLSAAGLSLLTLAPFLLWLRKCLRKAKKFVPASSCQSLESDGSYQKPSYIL
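System: HUVEC / Compound: single concentration / Signal: immunofluorescence imaging / Read-out: percent E-selectin-positive cells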
DENV2 CPE: inhibitors of DENV2 cytopathic effect; 1.7% of 350,000 active; CPE inhibition, % at 9.99 µM; DENV2-infected cells, cytopathic effect rescue, plate reader; in the data active means CPE inhibition above about 20%, passing the limit was not always enough; inconclusive means no clear call, values can overlap the other calls; tested in BHK-21 cells;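 further: 0% = median of neutral control wells and 100% = median of positive control wells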
An asterisk follows results filed as active; ? = inconclusive; . = no result given; ! = not confirmed by another sample.

SMILES	FGF22 binding	ERAP1 HTS inh	CFTR F508del cor	E-selectin induc	DENV2 CPE
CC(=O)N(C1=C(Cl)C(=O)c2ccccc2C1=O)C1CCCCC1	-1	68*	-6	36*	-3
O=C(CC1C(=O)NCCN1Cc1cccc(Oc2ccccc2)c1)NCCc1ccccn1 (configuration not stated)	0	-5	4	4	4
C/C=C/C=C/C(=O)N1CC2(CC(c3cccc(NC(=O)/C=C/C)c3)=NO2)C[C@@H]1C(N)=O (some centres not stated)	0	-2	-1	0	29*
Cc1ccc(NC(=S)N(Cc2ccc(Br)cc2)Cc2ccc(C(=O)O)cc2)cc1C	43*	7	-2	.	2
CC(NC(=O)C12CC3CC(CC(C3)C1)C2)C(=O)N/N=C/C1=C(N2CCOCC2)C(=C\c2ccccc2)/CC1 (configuration not stated)	0	3	-2	0	133*
CC(C)NC(=O)N(C)C[C@H]1Oc2ncc(C#CC3CC3)cc2C(=O)N([C@H](C)CO)C[C@H]1C	0	-4	5	-1	-1
C[C@H]1CN([C@@H](C)CO)C(=O)c2cc(-c3ccc(F)cc3)cnc2O[C@H]1CN(C)Cc1cncnc1	0	-2	-3	1	13
COc1cccc(-c2ccc([C@H]3[C@@H](CO)N4C(=O)CN(C(=O)C5CCOCC5)C[C@@H]34)cc2)c1	.	3	-3	0	33*
Cc1cc(C)c2[nH]c(C(=O)Nc3ccc4c(c3)OCO4)cc2c1	0	.	2	.	24*
C/C(N)=C(/C#N)C(=O)CSc1nnc(Cc2ccccc2F)n1N	0	0	-4	.	54*
COc1ccc(CCC(C)NCc2cc(OC)cc(OC)c2)cc1 (configuration not stated)	0	0	1	0	-2
Cc1ccc(C)c2[nH]c(=O)c(CN(Cc3ccco3)C(=S)NCC3CCCO3)cc12 (configuration not stated)	43*	2	-1	.	.
N#C[C@@H]1[C@H](c2ccc(C3=CCCCC3)cc2)[C@H](CO)N1C(=O)NC1CCCC1	.	.	6	0	27*
CCc1ccc(NC(=O)C(C)OC(=O)Cn2[nH]c(=O)c3ccccc3c2=O)cc1 (configuration not stated)	0	-2	1	6	60*
CC(C)C(=O)Nc1ccc2c(c1)C(=O)N(C)[C@H]1CC[C@@H](CC(=O)Nc3ccccc3)O[C@H]1CO2	0	-2	4	0	3
COc1ccccc1-c1cnc2c(c1)C(=O)N([C@@H](C)CO)C[C@@H](C)[C@@H](CN(C)Cc1cccnc1)O2	0	-2	3	0	-10
C[C@@H]1CCCCO[C@@H](CN(C)C(=O)c2ccncc2)[C@@H](C)CN([C@H](C)CO)C(=O)c2cc(NC(=O)NC3CCCCC3)ccc2O1	0	.	-3	0	27*
CO[C@@H](CN(C)C(=O)c1cc(Cl)cc(Cl)c1)[C@H](C)CN(C(=O)Nc1ccc(F)cc1)[C@@H](C)CO	0	-2	-2	0	92*
Cc1ccc(S(=O)(=O)N[C@@H]2C=C[C@@H](CC(=O)N3CCN(c4ccccc4)CC3)O[C@@H]2CO)cc1	0	-1	-2	0	2
COCC(=O)N1C[C@@H](C)[C@H](OC)CN(C)C(=O)c2cc(NC(=O)C3CCC3)ccc2OC[C@@H]1C	0	-3	3	0	23*
CO[C@H]1CN(C)C(=O)c2cc(NS(=O)(=O)CC(F)(F)F)ccc2OC[C@@H](C)N(CCC(F)(F)F)C[C@H]1C	0	1	4	0	-9
C[C@@H]1CN([C@@H](C)CO)C(=O)c2cc(NC(=O)Cc3ccccc3)ccc2O[C@@H](C)CCCCO[C@@H]1CN(C)CC1CCCCC1	.	-2	0	-1	26*
Cc1cc(/C=N/NC(=O)c2ccsc2)c(C)n1-c1cnccn1	44*	-3	1	.	-8
O=C(Nc1nc2ccccc2n1CCN1CCOCC1)c1ccc(COc2ccccc2Br)o1	43*	2	3	.	3
CCCNC(=O)C[C@H]1CC[C@H]2[C@@H](COC[C@H](O)CN2C(=O)Nc2ccccc2OC)O1	0	1	-1	0	21*
SMILES	FGF22 binding	ERAP1 HTS inh	CFTR F508del cor	E-selectin induc	DENV2 CPE
CCOC(=O)c1c(C)[nH]c(C)c1C(=O)COC(=O)c1ccc(OC)cc1	1	2	-4	3	4
O=C(CNS(=O)(=O)c1ccccc1)N/N=C/c1ccc(O)cc1	43*	1	-4	0	8
C[C@H](CO)N1C[C@H](C)[C@@H](CN(C)Cc2ccc(Cl)c(Cl)c2)Oc2ccc(NC(=O)c3ccncc3)cc2CC1=O	0	-1	4	-2	0
COc1ccc(S(=O)(=O)Nc2ccc3c(c2)C(=O)N([C@H](C)CO)C[C@@H](C)[C@@H](CN(C)Cc2ccc(Cl)c(Cl)c2)O3)cc1	-1	0	13*	29*	4
Cc1noc(C)c1NC(=O)Nc1ccc2c(c1)C(=O)N([C@H](C)CO)C[C@H](C)[C@@H](CN(C)Cc1ccc(Cl)c(Cl)c1)OCCCC[C@@H](C)O2	-1	-1	1	0	-17
CC(=O)N(C[C@H]1N[C@H](CO)[C@@H]1c1ccccc1)C(C)C	0	2	0	0	-7
CC(=O)c1ccc(N=C2SCCCN2C(=O)C2CCCC2)cc1	43*	0	-1	0	-3
CC=Cc1ccc2n(c1=O)C[C@H]1[C@H](CO)[C@@H](C(=O)NCCC)[C@@H]2N1C(=O)C1CCCC1 (mixture of isomers)	0	2	-2	0	5
C[C@@H]1CN([C@@H](C)CO)C(=O)c2cc(NC(=O)c3ccncc3)ccc2O[C@H]1CN(C)Cc1ccncc1	0	0	7	0	-2
COC(=O)c1c(NC(=O)Cc2ccccc2)sc2c1C(C(=O)OC)CC2 (configuration not stated)	0	2	1	0	-1
CCCSc1nnc(CSc2ncccn2)n1C	0	4	1	-1	-1
CCCC#Cc1ccc([C@H]2[C@@H](CO)N3C(=O)CN(C(=O)NC4CCCC4)C[C@@H]23)cc1	.	-1	3	0	31*
COc1ccccc1NC(=O)N1C[C@@H]2[C@H](c3ccccc31)[C@H](CO)N2C(=O)c1ccccc1	0	1	2	0	-7

Compound activity (PubChem BioAssay)
